# Measured values reported in ChEMBL document CHEMBL1150803, “Absence of a universal mechanism of mitochondrial toxicity by nucleoside analogs” (Antimicrob Agents Chemother, 2007).
# Columns and labels:
# [1] = system: H9c2; assay: Toxicity against rat H9c2 cells assessed as metabolic alterations at 10 to 50 uM after 4 to 14 days by SRB assay; conditions: h9c2, 50 µM
# [2] = Toxicity in human HepG2/C3A cells assessed as induction of cell death at 10 to 50 uM after 4 to 14 days; format: cell-based
# Outline: (§1)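 LIVE/DEAD flow cytometry: harvested cells in PBS with 100 nM calcein AM and 8 μM ethidium homodimer 1, 30 min at 37°C in the dark, 488 nm excitation. After debris gating, dead cells are those high in ethidium homodimer and low in calcein, counted per 10,000 events. HepG2 were exposed 4, 10 or 14 days; H9c2 12 days. Compared with time-matched control.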
# [3] = system: H9c2; assay: Toxicity against rat H9c2 cells assessed as inhibition of cell proliferation at 10 to 50 uM after 4 to 14 days by SRB assay; conditions: h9c2, 50 µM
# [4] = Toxicity against human HepG2/C3A cells assessed as metabolic alterations at 10 to 50 uM after 4 to 14 days by SRB assay; format: cell-based
# [5] = Toxicity against human HepG2/C3A cells assessed as inhibition of cell proliferation at 10 to 50 uM after 6 days by SRB assay
# [6] = system: H9c2; assay: Toxicity in rat […] cells assessed as induction of cell death at 10 to 50 uM after 4 to 14 days
# [7] = system: H9c2; assay: Toxicity against rat H9c2 cells assessed as reduction in mitochondrial DNA copy numbers at 10 uM after 12 days relative to control; set-up: scale not given: the % may be the effect or the level left; conditions: h9c2, 288 h
# [8] = Toxicity against human HepG2/C3A cells assessed as reduction in mitochondrial DNA copy numbers at 50 uM after 4 to 14 days relative to control; format: cell-based; set-up: scale not given: the % may be the effect or the level left
# Outline: (§2)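 HepG2/C3A cells were grown in MEM with pyruvate and 10% FBS. Drug in PBS was replenished every 2 days for 4, 10 or 14 days. DNA was extracted and quantified by real-time SYBR Green PCR with 0.5 μM of each primer and 2 mM MgCl2. Output is the cytochrome b/pyruvate kinase gene copy ratio (mtDNA/nDNA), compared with time-matched control. Mean of three experiments.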
# [9] = Toxicity against human HepG2/C3A cells assessed as reduction in mitochondrial DNA copy numbers at 10 uM after 4 to 14 days relative to control; format: cell-based; set-up: scale not given: the % may be the effect or the level left
# Outline: as §2
# [10] = Toxicity against human HepG2/C3A cells assessed as increase in mitochondrial superoxide production at 0.5 ug/ml after 4 to 14 days by flow cytometry; format: cell-based
# Outline: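 HepG2/C3A cells were cultured in MEM with 10% FBS with 0.5 µg/ml EtBr for 4, 10 and 14 days, with medium changed every 2 days. Attached cells were loaded with 5 µM MitoSOX Red in HBSS with Ca/Mg for 10 min at 37°C in the dark, then trypsinised. Flow cytometry used 488-nm excitation and 530/30 emission; the value is the geometric mean fluorescence of 10,000 cells.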
# [11] = Toxicity against human HepG2/C3A cells assessed as inhibition of cell proliferation at 0.5 ug/ml after 6 days by SRB assay; format: cell-based; conditions: 144 h
# Outline: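 Cells were seeded at about 2,500/well in 12-well plates and cultured with 0.5 µg/ml EtBr for 6 days. They were fixed overnight in methanol with 1% acetic acid at −10°C and stained 1 h with 0.5% SRB. Bound dye was eluted with 10 mM Tris pH 10 and absorbance read at 540 nm. Three experiments were run.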
# [12] = Toxicity against human HepG2/C3A cells assessed as elevation of lactate levels at 0.5 ug/ml after 6 days by NAD+ reduction assay; format: cell-based; conditions: 144 h
# Outline: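 Cells were exposed to 0.5 µg/ml EtBr for 6 days in 12-well plates seeded at about 2,500 cells/well, with drug in PBS replenished at medium changes. Medium was deproteinised with TCA. Lactate was measured as NADH at 340 nm after 30 min at room temperature in glycine-hydrazine buffer pH 9.2 with NAD+ and lactate dehydrogenase. Results are nmol/well normalised to SRB absorbance, from three experiments.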
# [13] = Toxicity against human HepG2/C3A cells assessed as reduction in mitochondrial DNA copy numbers at 0.5 ug/ml after 14 days relative to control; format: cell-based; set-up: scale not given: the % may be the effect or the level left; conditions: 336 h
# Outline: (§3)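 DNA was extracted after 0.5 µg/ml EtBr exposure: H9c2 at 12 days (pre-kept 7 days in 1% FBS plus 10 nM retinoic acid), HepG2/C3A at 4, 10 and 14 days. SYBR real-time PCR used 0.5 µM primers and 2 mM MgCl2. Copy numbers came from purified-product standards, reported as cytochrome b/pyruvate kinase ratio versus control.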
# [14] = Toxicity against human HepG2/C3A cells assessed as reduction in mitochondrial DNA copy numbers at 0.5 ug/ml after 4 days relative to control; format: cell-based; set-up: scale not given: the % may be the effect or the level left; conditions: 96 h
# Outline: as §3
# [15] = Toxicity against human […] cells assessed as reduction in mitochondrial DNA copy numbers at 0.5 ug/ml after 6 days relative to control; format: cell-based; set-up: scale not given: the % may be the effect or the level left; conditions: hepg2/c3a, 144 h
# [16] = Toxicity in human HepG2/C3A cells assessed as cell viability at 0.5 ug/ml after 10 days; format: cell-based
# Outline: (§4)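 HepG2/C3A cells were cultured with 0.5 µg/ml EtBr for 10 or 14 days. Harvested cells were stained with 100 nM calcein AM and 8 µM ethidium homodimer 1 for 30 min at 37°C in the dark, then analysed by flow cytometry at 488-nm excitation. Dead cells (high ethidium homodimer, low calcein) were counted per 10,000 events after debris gating.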
# [17] = Toxicity in human HepG2/C3A cells assessed as cell viability at 0.5 ug/ml after 14 days; format: cell-based
# Outline: as §4
# [18] = Toxicity against human HepG2/C3A cells assessed as reduction in mitochondrial DNA copy numbers at 0.5 ug/ml after 10 days relative to control; format: cell-based; set-up: scale not given: the % may be the effect or the level left; conditions: 240 h
# Outline: as §3
# [19] = Toxicity against human HepG2/C3A cells assessed as inhibition of cell proliferation at 50 uM after 6 days by SRB assay; format: cell-based; conditions: 144 h
# Outline: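 Cells were seeded at about 2,500 per well and exposed to drug for 6 days. They were fixed overnight at −10°C in methanol with 1% acetic acid, stained with 0.5% SRB in 1% acetic acid for 1 h at room temperature, and the dye eluted with 10 mM Tris pH 10. Result is dilution-adjusted absorbance at 540 nm, mean of three experiments.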
# [20] = Toxicity against human HepG2/C3A cells assessed as induction of cell death at 5 uM after 14 days; format: cell-based; conditions: 336 h
# Outline: as §1
# [21] = system: H9c2; assay: Toxicity in rat H9c2 cells assessed as effect on cell viability at 1 to 5 uM after 12 days; conditions: h9c2, 288 h
# [22] = system: H9c2; assay: Toxicity in rat H9c2 cells assessed as effect on cell viability at 5 uM after 6 days; conditions: h9c2, 144 h
# [23] = Toxicity against human HepG2/C3A cells assessed as reduction in mitochondrial DNA copy numbers at 5 uM after 14 days relative to control; format: cell-based; set-up: scale not given: the % may be the effect or the level left; conditions: 336 h
# Outline: as §2
# [24] = Toxicity against human HepG2/C3A cells assessed as reduction in mitochondrial DNA copy numbers at 1 uM after 14 days relative to control; format: cell-based; set-up: scale not given: the % may be the effect or the level left; conditions: 336 h
# Outline: as §2
# [25] = system: H9c2; assay: Toxicity against rat H9c2 cells assessed as reduction in mitochondrial DNA copy numbers at 1 to 5 uM after 12 days relative to control; conditions: h9c2, 288 h
# [26] = Toxicity against human HepG2/C3A cells assessed as reduction in mitochondrial DNA copy numbers at 1 uM after 4 days relative to control; format: cell-based; set-up: scale not given: the % may be the effect or the level left; conditions: 96 h
# Outline: as §2
# [27] = Toxicity against human HepG2/C3A cells assessed as reduction in mitochondrial DNA copy numbers at 5 uM after 4 days relative to control; format: cell-based; set-up: scale not given: the % may be the effect or the level left; conditions: 96 h
# Outline: as §2
# [28] = Toxicity in human HepG2/C3A cells assessed as induction of cell death at 50 uM after 14 days; format: cell-based; conditions: 336 h
# Outline: as §1
# [29] = system: H9c2; assay: Toxicity against rat H9c2 cells assessed as elevation of lactate levels at 10 uM after 6 days by NAD+ reduction assay; conditions: h9c2, 144 h
# [30] = system: H9c2; assay: Toxicity against rat H9c2 cells assessed as elevation of lactate levels at 50 uM after 6 days by NAD+ reduction assay; conditions: h9c2, 144 h
# [31] = Toxicity in human HepG2/C3A cells assessed as induction of cell death at 50 uM after 4 days; format: cell-based; conditions: 96 h
# Outline: as §1
# [32] = Toxicity in human HepG2/C3A cells assessed as induction of cell death at 50 uM after 10 days; format: cell-based; conditions: 240 h
# Outline: as §1
# [33] = Toxicity against human HepG2/C3A cells assessed as elevation of lactate levels at 10 uM after 6 days by NAD+ reduction assay; format: cell-based; conditions: 144 h
# Outline: (§5)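 Cells were seeded at about 2,500 per well and exposed 6 days; H9c2 were retinoic-acid-conditioned in 1% FBS. Medium was deproteinized with ice-cold 10% TCA. Lactate was read by LDH-catalyzed NAD+ reduction in 0.2 M glycine-hydrazine pH 9.2 with 0.6 mg/ml NAD+ and 17 U/ml LDH, 30 min at room temperature, absorbance 340 nm. Result is nmol/well normalized to SRB absorbance.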
# [34] = Toxicity in human HepG2/C3A cells assessed as induction of cell death at 10 uM after 4 days; format: cell-based; conditions: 96 h
# Outline: as §1
# [35] = Toxicity against human HepG2/C3A cells assessed as increase in mitochondrial superoxide production at 50 uM by flow cytometry; format: cell-based
# Outline: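 Flask-grown cells were loaded with 5 μM MitoSOX Red in HBSS with Ca/Mg for 10 min at 37°C in the dark, trypsinized, and analyzed by flow cytometry (488 nm excitation, 530/30 emission). Result is the geometric mean fluorescence of 10,000 cells. HepG2 were sampled on days 4, 10 and 14; H9c2 on day 12. Compared with time-matched control.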
# [36] = Toxicity against human HepG2/C3A cells assessed as effect on mitochondrial DNA copy numbers at 50 uM after 10 days; format: cell-based; conditions: 240 h
# Outline: as §2
# [37] = system: H9c2; assay: Toxicity in rat H9c2 cells assessed as induction of cell death at 50 uM after 12 days; conditions: h9c2, 288 h
# [38] = Toxicity against human HepG2/C3A cells assessed as effect on mitochondrial DNA copy numbers at 50 uM after 4 days; format: cell-based; conditions: 96 h
# Outline: as §2
# [39] = Toxicity against human HepG2/C3A cells assessed as elevation of lactate levels at 50 uM after 6 days by NAD+ reduction assay; format: cell-based; conditions: 144 h
# Outline: as §5
# [40] = system: H9c2; assay: Toxicity against rat H9c2 cells assessed as increase in mitochondrial superoxide production at 50 uM by flow cytometry; conditions: h9c2, 50 µM
# [41] = system: H9c2; assay: Toxicity against rat H9c2 cells assessed as effect on mitochondrial DNA copy numbers after 12 days; conditions: h9c2, 288 h
compound,measurement,setting,value
O=c1[nH]cnc2c1ncn2[C@H]1CC[C@@H](CO)O1 [DIDANOSINE],Activity,[1],Non-toxic
same,Activity,[2],Non-toxic
same,Activity,[3],Non-toxic
same,Activity,[4],Non-toxic
same,Activity,[5],Non-toxic
same,Activity,[6],Non-toxic
same,Activity,[7],60%
same,Activity,[8],50%
same,Activity,[9],80%
CC[n+]1c(-c2ccccc2)c2cc(N)ccc2c2ccc(N)cc21.[Br-] [HOMIDIUM BROMIDE],Activity,[10],Toxic
same,Activity,[11],Toxic
same,Activity,[12],Toxic
same,Activity,[13],4%
same,Activity,[14],16%
same,Activity,[15],16%
same,"viability at 240 h, 0.5 ug/ml",[16],> 80%
same,"viability at 336 h, 0.5 ug/ml",[17],> 80%
same,Activity,[18],10%
Nc1ccn([C@H]2CC[C@@H](CO)O2)c(=O)n1 [ZALCITABINE],Activity,[19],Non-toxic
same,Activity,[20],Toxic
same,Activity,[21],Non-toxic
same,Activity,[22],Non-toxic
same,Activity,[23],1%
same,Activity,[24],1%
same,Activity,[25],Non-toxic
same,Activity,[26],15%
same,Activity,[27],11%
Cc1cn([C@H]2C[C@H](N=[N+]=[N-])[C@@H](CO)O2)c(=O)[nH]c1=O [ZIDOVUDINE],Activity,[28],Toxic
same,Activity,[29],Toxic
same,Activity,[19],Toxic
same,Activity,[30],Toxic
same,Activity,[31],Toxic
same,Activity,[32],Toxic
same,Activity,[33],Toxic
same,Activity,[34],Toxic
same,Activity,[35],Toxic
same,Activity,[36],Toxic
same,Activity,[37],Non-toxic
same,Activity,[38],Toxic
same,Activity,[39],Toxic
same,Activity,[40],Non-toxic
same,Activity,[41],Non-toxic
